Data set [1] deals with C2C12. Put plainly: Uncoupling activity in mouse C2C12 cells assessed as induction of SLC25-mediated mitochondrial respiration at 50 uM mixed for 2 mins measured after 2 mins post mixing relative to basal oligomycin-treated respiration. Type of data set: cell-based. The gist of the method:
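C2C12 cells seeded 35,000/well, assayed next day in Seahorse XF24 respiration buffer (DMEM, pyruvate, 20 mM glucose) after 1 h CO2-free. Sequential injections: oligomycin 1 μM, compound 50 μM, FCCP 0.2 μM, rotenone 3 μM final; cycles of 2 min mix, 2 min measure. Cycle 6 set to 100%; maximal respiration over cycles 7–15 reported. n=3–6.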

The nature of data set [2]: Half life in mouse liver microsomes at 1 uM after 60 mins in presence of NADPH by LC-MS/MS analysis. Type of data set: ADME, microsome. An outline of the steps:
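Test compound at 1 μM with 1 mg/mL mouse liver microsomes in 100 mM KPi pH 7.4, 37C with shaking; started with NADPH (1 mM final), -NADPH controls included. Samples at 0, 5, 10, 20, 40, 60 min quenched in 5X acetonitrile, filtered, LC-MS/MS; data log transformed to half-life.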

Data set [3] addresses T1, N-fatty-acyl-amino acid synthase/hydrolase PM20D1 (Mus musculus, UniProt Q8C165).
T1 sequence (Q8C165 whole entry): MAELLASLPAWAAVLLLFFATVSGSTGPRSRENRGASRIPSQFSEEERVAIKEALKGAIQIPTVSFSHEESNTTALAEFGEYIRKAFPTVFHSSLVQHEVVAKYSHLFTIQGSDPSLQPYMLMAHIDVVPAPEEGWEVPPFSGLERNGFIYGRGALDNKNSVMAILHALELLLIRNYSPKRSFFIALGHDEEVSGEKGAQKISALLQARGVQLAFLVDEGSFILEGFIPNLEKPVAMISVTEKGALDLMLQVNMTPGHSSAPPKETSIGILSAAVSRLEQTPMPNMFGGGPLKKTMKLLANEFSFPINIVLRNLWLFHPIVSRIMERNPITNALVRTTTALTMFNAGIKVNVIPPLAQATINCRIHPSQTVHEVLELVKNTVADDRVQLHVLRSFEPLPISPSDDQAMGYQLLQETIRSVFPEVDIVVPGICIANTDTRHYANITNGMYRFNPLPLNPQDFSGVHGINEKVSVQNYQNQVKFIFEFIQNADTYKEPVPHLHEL
Put plainly: Metabolic stability assessed as recombinant mouse 6xHis/FLAG-tagged PM20D1-mediated hydrolysis by measuring parent compound remaining at 100 nmol after 1 hr by LC-MS method. Type of data set: ADME. Particulars: in the assay text read “at 10 nmol” for “at 100 nmol”. The gist of the method:
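Murine PM20D1–6xHis-Flag expressed transiently in 293T cells, Flag-M2 purified from serum-free conditioned medium. 10 nmol compound in 100 μl PBS (100 μM) with enzyme or PBS, 1 h at 37 °C; quenched in chloroform:methanol with d31-palmitate internal standard; intact substrate and released fatty acid quantified by LC-MS. Means ± SEM, n=3.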

Data set [4] has as its system Mus musculus. Put plainly: Anti-obesity activity against DIO mouse assessed as reduction in food intake at 25 mg/kg, ip administered daily for 7 consecutive days. Type of data set: functional, organism-based.
Data set [5] concerns Mus musculus. Kind of data set: Anti-obesity activity against DIO mouse assessed as blood glucose levels at 25 mg/kg, ip administered daily for 7 consecutive days measured after 2 hrs post last dose (reference value: 204 +/- 7 mg/dl). Type of data set: functional.
Data set [6] deals with Mus musculus. Kind of data set: Anti-obesity activity against DIO mouse assessed as reduction in body weight gain by measuring net weight change at 25 mg/kg, ip administered daily for 7 consecutive days (reference value: 1.1 +/- 0.1 g). Type of data set: functional.
Data set [7] has as its system Mus musculus. Kind of data set: Anti-obesity activity against ip dosed DIO mouse assessed as reduction in body weight gain administered daily for 7 consecutive days. Type of data set: functional, organism-based.
Data set [8] relates to Mus musculus. Kind of data set: Anti-obesity activity against DIO mouse assessed as reduction in body weight gain by measuring net weight change at 5 mg/kg, ip administered daily for 7 consecutive days (reference value: 1.1 +/- 0.1 g). Type of data set: functional, organism-based.
The test system of data set [9] is Mus musculus. Kind of data set: Anti-obesity activity against DIO mouse assessed as reduction in body weight gain by measuring net weight change at 10 mg/kg, ip administered daily for 7 consecutive days (reference value: 1.1 +/- 0.1 g). Type of data set: functional.

SMILES strings stand for the structures. Calls of active or inactive are those of the source. No cut-off for these calls is given here. Where a SMILES comes first, the peptide text is derived from it. The star is where a group is joined. Oleoyl = CCCCCCCC/C=C\CCCCCCCC(=O)*

With `CCCCCCCC/C=C\CCCCCCCC(=O)N[C@@H](Cc1c[nH]c2ccccc12)C(=O)O`, the Emax in [1] is 147%.
For `CCCCCCCC/C=C\CCCCCCCC(=O)N[C@@H](CC(C)C)C(=O)O`, in [2], the half-life at 1 µM was 0.133 h. Besides, the Emax in [1] is 178%.
For the molecule `CC/C=C\C/C=C\C/C=C\C/C=C\C/C=C\C/C=C\CCC(=O)N[C@@H](Cc1ccccc1)C(=O)O`, the Emax in data set [1] amounted to 166%.
On to `CCCCC/C=C\C/C=C\CCCCCCCC(=O)N1Cc2ccccc2[C@H]1C(=O)O`, for which the half-life at 1 µM in [2] amounted to 1.07 h. Also, the Stability entry in [3] is reported as “Stable”. Moreover, the Emax in data set [1] was 185%.
As for `CCCCCCCC/C=C\CCCCCCCCCC(=O)N[C@@H](Cc1ccccc1)C(=O)O`, in data set [1], the Emax was 103%.
Still for that read-out and setting: under `CCCCCCCCCCCCCCCC(=O)N[C@@H](Cc1ccccc1)C(=O)O` stands 180%.
As for `CCCCCCCC/C=C\CCCCCCCC(=O)N1Cc2ccccc2[C@H]1C(=O)O`, in [2], the half-life at 1 µM turned out to be 1.07 h. Further, the Stability entry in data set [3] is given as “Stable”. In addition, the Emax in data set [1] came out at 240%.
Consider `CCCCC/C=C\C/C=C\CCCCCCCC(=O)N1Cc2ccccc2[C@@H]1C(=O)O`, for which the half-life at 1 µM in [2] is 1.07 h. Moreover, the outcome in [4] and in data set [8] was inactive. Further, the Activity is 172 mg/dL in [5], -1.2 g in [6], “Dose-dependent effect” in data set [7] and 0.2 g in [9]. Also, in [3], the Stability result was “Stable”. Also, in data set [1], the Emax is 190%.
As for `CCCCCCCC/C=C\CCCCCCCC(=O)N[C@H](Cc1ccccc1)C(=O)O`, the Emax in data set [1] turned out to be 173%.
The same measure, in the same setting: in the case of `CCC/C=C\C/C=C\C/C=C\CCCCCCC(=O)N[C@@H](Cc1ccccc1)C(=O)O` it was 109%; in that of `CCCCCCCC/C=C\CCCCCCCC(=O)N1CCC[C@H]1C(=O)O`, 182%; in that of `CCCCCCCC/C=C\CCCCCCCC(=O)N1Cc2ccccc2C[C@H]1C(=O)O`, 187%.
Still for that read-out and setting: under `CCCCCCCC/C=C\CCCCCCCCNC(=O)N[C@@H](Cc1ccccc1)C(=O)O` stands 97%; under `CCCCCCCC/C=C\CCCCCCCC(=O)N[C@@H](CCC(=O)O)C(=O)O`, 106%; under `CCCCCCCC/C=C\CCCCCCCC(=O)NCCc1ccccc1`, 104%.
Same read-out and setting: under `CCCCCCCC/C=C\CCCCCCCC(=O)NCCC(=O)O` stands 185%.
For the molecule `CCCCC/C=C\C/C=C\C/C=C\C/C=C\CCCC(=O)N[C@@H](Cc1ccccc1)C(=O)O`, the Emax in [1] amounted to 200%.
Take `CCCCCCCC/C=C\CCCCCCCC(=O)N[C@@H](Cc1ccccc1)C(=O)O`: the Emax in data set [1] amounted to 161%.
On to `CCCCCCCC/C=C\CCCCCCCC(=O)N[C@H](C(=O)O)[C@@H](C)CC`, for which the half-life at 1 µM in [2] turned out to be 0.133 h. The Emax in data set [1] turned out to be 167%.
As to `CCCCCCCCCCCC(=O)N[C@@H](Cc1ccccc1)C(=O)O`, the Emax in data set [1] was 96%.
Regarding `CCCCCCCCCCCCCCCCCCCCCC(=O)N[C@@H](Cc1ccccc1)C(=O)O`, the Emax in [1] came out at 100%.
For `CCCCCCCC/C=C\CCCCCCCC(=O)NCC(=O)NCC(=O)O` (Oleoyl-Gly-Gly-OH), the maximal response (Emax) in data set [1] is 206%.
Still for that read-out and setting: in the case of `CCCCCCCCCCCCCCCCCC(=O)N[C@@H](Cc1ccccc1)C(=O)O` it was 148%; in that of `CCCCCCCC/C=C\CCCCCCCCNC(=O)NCC(=O)O`, 104%.
For `CCCCCCCCCCCCCCCCCCCC(=O)N[C@@H](Cc1ccccc1)C(=O)O`, in [1], the Emax was determined as 95%.
Still for that read-out and setting: in the case of `CCCCCCCC/C=C\CCCCCCCC(=O)N[C@@H](CCC(N)=O)C(=O)O` it was 164%; in that of `CC/C=C\C/C=C\C/C=C\C/C=C\C/C=C\CCCC(=O)N[C@@H](Cc1ccccc1)C(=O)O`, 259%; in that of `CCCCC/C=C\C/C=C\CCCCCCCC(=O)N[C@@H](Cc1ccccc1)C(=O)O`, 218%.
The same measure, in the same setting: in the case of `CCCCCCCC/C=C\CCCCCCCC(=O)N1CCCC[C@H]1C(=O)O` it was 174%.
Same read-out and setting: in the case of `CCCCCCCCCCC/C=C\CCCCC(=O)N[C@@H](Cc1ccccc1)C(=O)O` it was 110%; in that of `CCCCCC/C=C\CCCCCCCCCC(=O)N[C@@H](Cc1ccccc1)C(=O)O`, 115%.
In the case of `CCCCCCCC/C=C\CCCCCCCC(=O)N[C@@H](Cc1ccc(O)cc1)C(=O)O`, in data set [2], the half-life at 1 µM was 0.133 h. Besides, in [1], the maximal response (Emax) worked out at 105%.
In the case of `CCCCCCCC/C=C\CCCCCCCC(=O)N1Cc2ccccc2[C@@H]1C(=O)O`, the half-life at 1 µM in data set [2] is 1.07 h. Moreover, the Stability result in [3] is “Stable”. In addition, the Emax in data set [1] turned out to be 190%.
As for `CCCCCCCC/C=C\CCCCCCCC(=O)N1CCc2ccccc2C1C(=O)O` (stereo not drawn), the Emax in data set [1] stood at 216%.
On the same count and under the same terms, under `CCCCCCCC/C=C/CCCCCCCC(=O)N[C@@H](Cc1ccccc1)C(=O)O` stands 107%; under `CCCCCCCC/C=C\CCCCCCCC(=O)N1c2ccccc2C[C@H]1C(=O)O`, 146%.

Values taken from ChEMBL document CHEMBL4219135, “Discovery of Hydrolysis-Resistant Isoindoline N-Acyl Amino Acid Analogues that Stimulate Mitochondrial Respiration” (J Med Chem, 2018).
